Results reported in ChEMBL document CHEMBL3425499, “Iridoid glycosides from Barleria lupulina” (J Nat Prod, 2015).
Values after ≈ are worked out from the molar mass of the structure shown. Active and inactive are the calls of the source. The calls are words filed in the database; no cut-off is given here.

Key:
MDA-MB-231 = assay: Cytotoxicity against Stat3-activated human MDA-MB-231 cells assessed as growth inhibition at 20 ug/ml after 72 hrs by CyQuant assay; type: functional, cell-based
Outline: (§1)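 Cells were seeded at 1000 per well and grown 24 h. They were then exposed to 20 μg/mL compound for 72 h. Viability was measured by the CyQuant assay following the kit instructions and expressed relative to DMSO-treated control cells.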

NIH3T3 = assay: Cytotoxicity against mouse NIH/3T3 cells assessed as growth inhibition at 20 ug/ml after 72 hrs by CyQuant assay
U-251 = assay: Cytotoxicity against Stat3-activated human U251MG cells assessed as growth inhibition at 20 ug/ml after 72 hrs by CyQuant assay; type: functional, cell-based; outline: as §1
[1] = Antioxidant activity assessed as DPPH free radical scavenging activity measured as decoloration of a MeOH solution after 10 mins by spectrophotometry; type: physicochemical
Outline: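 Compounds were dissolved in MeOH at various concentrations and mixed with a methanolic DPPH solution. Mixtures were held 10 min in the dark, then remaining DPPH was read as absorbance at 517 nm. Scavenging was calculated against a blank of DPPH plus solvent, taken as 100%.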

Compound	inhibition (MDA-MB-231)	inhibition (NIH3T3)	inhibition (U-251)	IC50 [1]
COc1ccc(/C=C\C(=O)O[C@@H]2C[C@](C)(OC(C)=O)[C@H]3[C@H](O[C@@H]4O[C@H](CO)[C@@H](O)[C@H](O)[C@H]4O)OC=C(C(=O)O)[C@H]32)cc1	inactive	inactive	inactive	
C[C@]1(O)C[C@@H](O)[C@@H]2C(C(=O)O)=CO[C@@H](O[C@@H]3O[C@H](COC=O)[C@@H](O)[C@H](O)[C@H]3O)[C@@H]21	inactive	inactive	inactive	
COC(=O)C1=CO[C@@H](O[C@@H]2O[C@H](COC=O)[C@@H](O)[C@H](O)[C@H]2O)[C@H]2[C@@H]1[C@H](OC(C)=O)C[C@]2(C)OC(C)=O	inactive	inactive	inactive	
COC(=O)C1=CO[C@@H](O[C@@H]2O[C@H](CO)[C@@H](O)[C@H](O)[C@H]2O)[C@H]2[C@@H]1[C@H](O)C[C@]2(C)OC(C)=O [BARLERIN]	inactive	inactive	inactive	110.3 µg/mL (≈ 246 µM)
O=C1O[C@H]([C@@H](O)CO)C(O)=C1O [ASCORBIC ACID]				7.63 µg/mL (≈ 43.3 µM)
COc1ccc(/C=C/C(=O)O[C@@H]2C[C@](C)(OC(C)=O)[C@H]3[C@H](O[C@@H]4O[C@H](CO)[C@@H](O)[C@H](O)[C@H]4O)OC=C(C(=O)O)[C@H]32)cc1	inactive	inactive	inactive	
COC(=O)C1=CO[C@@H](O[C@@H]2O[C@H](CO)[C@@H](O)[C@H](O)[C@H]2O)[C@H]2[C@@H]1[C@H](OC(C)=O)C[C@]2(C)O	inactive	inactive	inactive	286.4 µg/mL (≈ 639 µM)
C[C@]1(O)C[C@@H](O)[C@@H]2C(C(=O)O)=CO[C@@H](O[C@@H]3O[C@H](CO)[C@@H](O)[C@H](O)[C@H]3O)[C@@H]21 [SHANZHISIDE]	inactive	inactive	inactive	78.6 µg/mL (≈ 200 µM)
COC(=O)C1=CO[C@@H](O[C@@H]2O[C@H](CO)[C@@H](O)[C@H](O)[C@H]2O)[C@H]2[C@@H]1[C@H](OC(=O)/C=C/c1ccc(O)cc1)C[C@]2(C)OC(C)=O				486.5 µg/mL (≈ 818 µM)
COC(=O)C1=CO[C@@H](O[C@@H]2O[C@H](COC=O)[C@@H](O)[C@H](O)[C@H]2O)[C@H]2[C@@H]1[C@H](O)C[C@]2(C)OC(C)=O	inactive	inactive	inactive	
C[C@]1(O)CC[C@@H]2C(C(=O)O)=CO[C@@H](O[C@@H]3O[C@H](CO)[C@@H](O)[C@H](O)[C@H]3O)[C@@H]21	inactive	inactive	inactive	
C[C@]1(O)C[C@@H](OC=O)[C@@H]2C(C(=O)O)=CO[C@@H](O[C@@H]3O[C@H](CO)[C@@H](O)[C@H](O)[C@H]3O)[C@@H]21	inactive	inactive	inactive	
COC(=O)C1=CO[C@@H](O[C@@H]2O[C@H](CO)[C@@H](O)[C@H](O)[C@H]2O)[C@@H]2[C@@](C)(OC(C)=O)CC[C@]12O	inactive	inactive	inactive	
COC(=O)C1=CO[C@@H](O[C@@H]2O[C@H](CO)[C@@H](O)[C@H](O)[C@H]2O)[C@H]2[C@@H]1[C@H](OC(C)=O)C[C@]2(C)OC(C)=O	inactive	inactive	inactive	
O=C(O)c1cc(O)c(O)c(O)c1 [GALLIC ACID]				2.79 µg/mL (≈ 16.4 µM)
COC(=O)C1=CO[C@@H](O[C@@H]2O[C@H](CO)[C@@H](O)[C@H](O)[C@H]2O)[C@H]2[C@@H]1[C@H](O)C[C@]2(C)O [SHANZHISIDE METHYL ESTER]	inactive	inactive	inactive	97.5 µg/mL (≈ 240 µM)
O=c1c(O)c(-c2ccc(O)c(O)c2)oc2cc(O)cc(O)c12 [QUERCETIN]				9.52 µg/mL (≈ 31.5 µM)
CC(=O)O[C@@]1(C)C[C@@H](O)[C@@H]2C(C(=O)O)=CO[C@@H](O[C@@H]3O[C@H](CO)[C@@H](O)[C@H](O)[C@H]3O)[C@@H]21	inactive	inactive	inactive	
